Experimental data taken from ChEMBL document CHEMBL5325511, “Discovery of N-(4-(Aminomethyl)phenyl)-5-methylpyrimidin-2-amine Derivatives as Potent and Selective JAK2 Inhibitors” (ACS Med Chem Lett, 2023).

Key:
[1] = target: Tyrosine-protein kinase JAK1 (Homo sapiens, UniProt P23458); test: Inhibition of JAK1 (unknown origin) in presence of Mg/ATP mixture by [gamma p33]-ATP based radiometric assay
Summary of the method: (§1)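 IC50 values determined by Eurofins Discovery.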

[2] = target: T1, Tyrosine-protein kinase JAK2 (Homo sapiens, UniProt O60674); test: Inhibition of JAK2 (unknown origin) in presence of Mg/ATP mixture by [gamma p33]-ATP based radiometric assay; summary of the method: as §1
[3] = Tmax in Sprague-Dawley rat at 5 mg/kg, po measured upto 24 hrs by LC-MS/MS analysis; assay type: ADME, organism-based; conditions: Sprague-Dawley, in vivo, read-out: Tmax
Summary of the method: (§2)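 Sprague–Dawley rats, n = 5 per group, dosed at 5 mg/kg as a solution in 2% ethanol and 1% Tween 80, pH 5.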

[4] = target: Tyrosine-protein kinase JAK2 (Homo sapiens, UniProt O60674, V617F); test: Inhibition of JAK2 V617F mutant in human SET2 cells; assay type: cell-based
Summary of the method: (§3)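 Cell proliferation assay. IC50 is the concentration that inhibits proliferation by 50%, taken from dose–response curves. Mean ± SEM of at least three independent experiments.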

[5] = Half life in Sprague-Dawley rat at 5 mg/kg, po measured upto 24 hrs by LC-MS/MS analysis; assay type: ADME, organism-based; conditions: Sprague-Dawley, in vivo
Summary of the method: (§4)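 Sprague–Dawley rats, n = 5, dosed at 5 mg/kg as a solution in 2% ethanol and 1% Tween 80, pH 5.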

[6] = Oral bioavailability in Sprague-Dawley rat at 5 mg/kg measured upto 24 hrs by LC-MS/MS analysis; assay type: ADME, organism-based; conditions: in vivo; summary of the method: as §2
[7] = target: T2, Tyrosine-protein kinase JAK3 (Homo sapiens, UniProt P52333); test: Inhibition of JAK3 (unknown origin) in presence of Mg/ATP mixture by [gamma p33]-ATP based radiometric assay
T2 sequence (P52333 whole entry): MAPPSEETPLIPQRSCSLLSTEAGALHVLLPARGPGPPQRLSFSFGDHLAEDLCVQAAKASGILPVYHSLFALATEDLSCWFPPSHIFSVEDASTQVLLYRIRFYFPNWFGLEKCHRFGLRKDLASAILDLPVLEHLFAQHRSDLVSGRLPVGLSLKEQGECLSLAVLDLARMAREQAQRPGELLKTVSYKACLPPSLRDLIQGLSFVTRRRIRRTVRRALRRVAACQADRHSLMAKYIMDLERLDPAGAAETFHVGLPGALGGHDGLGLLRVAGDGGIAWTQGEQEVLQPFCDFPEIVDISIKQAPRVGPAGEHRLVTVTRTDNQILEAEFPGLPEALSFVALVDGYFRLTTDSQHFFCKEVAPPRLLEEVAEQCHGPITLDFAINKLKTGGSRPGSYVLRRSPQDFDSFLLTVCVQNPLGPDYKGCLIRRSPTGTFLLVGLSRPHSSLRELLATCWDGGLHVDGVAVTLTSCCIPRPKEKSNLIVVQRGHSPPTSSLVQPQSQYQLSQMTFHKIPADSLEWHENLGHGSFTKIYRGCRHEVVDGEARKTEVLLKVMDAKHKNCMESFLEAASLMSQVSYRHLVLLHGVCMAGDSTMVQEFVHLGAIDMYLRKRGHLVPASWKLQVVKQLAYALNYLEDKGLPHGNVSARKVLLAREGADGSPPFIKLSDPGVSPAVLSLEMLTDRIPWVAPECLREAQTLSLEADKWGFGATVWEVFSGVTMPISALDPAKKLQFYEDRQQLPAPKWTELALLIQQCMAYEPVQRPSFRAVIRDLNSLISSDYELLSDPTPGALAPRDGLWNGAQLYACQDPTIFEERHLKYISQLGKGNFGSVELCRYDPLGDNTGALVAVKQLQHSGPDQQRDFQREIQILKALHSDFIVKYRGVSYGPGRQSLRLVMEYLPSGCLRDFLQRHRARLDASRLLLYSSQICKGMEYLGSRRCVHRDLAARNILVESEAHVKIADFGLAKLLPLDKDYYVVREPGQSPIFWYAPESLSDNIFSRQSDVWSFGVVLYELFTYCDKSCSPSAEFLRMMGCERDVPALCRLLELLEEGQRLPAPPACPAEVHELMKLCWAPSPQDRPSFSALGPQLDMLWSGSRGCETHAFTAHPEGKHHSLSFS

[8] = target: T3, Receptor-type tyrosine-protein kinase FLT3 (Homo sapiens, UniProt P36888); test: Inhibition of FLT3 in human MOLM-13 cells; assay type: cell-based; summary of the method: as §3
T3 sequence (P36888 whole entry): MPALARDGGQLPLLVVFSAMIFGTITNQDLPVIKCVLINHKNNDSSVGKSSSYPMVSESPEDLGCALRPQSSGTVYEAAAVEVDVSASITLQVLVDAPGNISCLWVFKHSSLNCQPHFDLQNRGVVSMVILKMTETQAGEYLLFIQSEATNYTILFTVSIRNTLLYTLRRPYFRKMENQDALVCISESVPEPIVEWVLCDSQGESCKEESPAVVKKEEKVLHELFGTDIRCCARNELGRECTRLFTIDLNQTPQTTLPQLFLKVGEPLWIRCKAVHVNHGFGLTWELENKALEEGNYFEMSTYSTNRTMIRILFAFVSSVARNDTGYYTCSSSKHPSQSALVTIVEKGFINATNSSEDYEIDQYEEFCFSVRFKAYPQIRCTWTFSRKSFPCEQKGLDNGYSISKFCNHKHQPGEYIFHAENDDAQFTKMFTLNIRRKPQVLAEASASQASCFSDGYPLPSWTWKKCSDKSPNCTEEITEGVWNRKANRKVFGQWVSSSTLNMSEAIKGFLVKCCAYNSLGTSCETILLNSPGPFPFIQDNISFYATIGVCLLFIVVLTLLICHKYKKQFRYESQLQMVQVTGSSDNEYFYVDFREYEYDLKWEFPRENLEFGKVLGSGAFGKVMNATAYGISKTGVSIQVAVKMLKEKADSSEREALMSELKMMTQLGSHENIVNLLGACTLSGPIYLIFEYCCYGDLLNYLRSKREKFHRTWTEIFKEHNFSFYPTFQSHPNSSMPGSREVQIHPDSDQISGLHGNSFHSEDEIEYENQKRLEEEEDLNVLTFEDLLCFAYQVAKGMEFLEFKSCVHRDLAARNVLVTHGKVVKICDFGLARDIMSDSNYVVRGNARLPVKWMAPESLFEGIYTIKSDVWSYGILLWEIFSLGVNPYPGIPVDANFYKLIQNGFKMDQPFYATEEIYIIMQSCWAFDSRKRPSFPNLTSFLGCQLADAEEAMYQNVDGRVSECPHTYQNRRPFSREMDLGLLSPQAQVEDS

[9] = Metabolic stability in human liver microsomes assessed as half life; assay type: ADME, Microsome
[10] = Selectivity ratio of IC50 for FLT3 (unknown origin) to IC50 for JAK2 (unknown origin)
[11] = target: Tyrosine-protein kinase JAK2 (Mus musculus, UniProt Q62120, V617F); test: Inhibition of JAK2 V617F mutant in mouse BaF3 cells; assay type: cell-based; summary of the method: as §3
[12] = Selectivity ratio of IC50 for JAK3 (unknown origin) to IC50 for JAK2 (unknown origin)
[13] = Selectivity ratio of IC50 for TYK2 (unknown origin) to IC50 for JAK2 (unknown origin)
[14] = target: T1, Tyrosine-protein kinase JAK2; test: Inhibition of human JAK2 JH1 expressed in baculovirus infected Sf9 cells assessed as residual activity at 100 nM relative to control
[15] = target: T3, Receptor-type tyrosine-protein kinase FLT3; test: Inhibition of FLT3 (unknown origin) in presence of Mg/ATP mixture by [gamma p33]-ATP based radiometric assay; summary of the method: as §1
[16] = Cmax in Sprague-Dawley rat at 5 mg/kg, po measured upto 24 hrs by LC-MS/MS analysis; assay type: ADME, organism-based; set-up: dose 5 mg/kg, time < 24 hrs, route po; conditions: Sprague-Dawley, in vivo, read-out: Cmax; summary of the method: as §4
[17] = Clearance in Sprague-Dawley rat at 5 mg/kg, po measured upto 24 hrs by LC-MS/MS analysis; assay type: ADME, organism-based; conditions: in vivo; summary of the method: as §4
[18] = AUC(0 to t) in Sprague-Dawley rat at 5 mg/kg, po measured upto 24 hrs by LC-MS/MS analysis; assay type: ADME, organism-based; set-up: time < 24 hrs, dose 5 mg/kg, route po; conditions: in vivo; summary of the method: as §4
[19] = target: Non-receptor tyrosine-protein kinase TYK2 (Homo sapiens, UniProt P29597); test: Inhibition of TYK2 (unknown origin) in presence of Mg/ATP mixture by [gamma p33]-ATP based radiometric assay
Sequence of Non-receptor tyrosine-protein kinase TYK2 (P29597 whole entry): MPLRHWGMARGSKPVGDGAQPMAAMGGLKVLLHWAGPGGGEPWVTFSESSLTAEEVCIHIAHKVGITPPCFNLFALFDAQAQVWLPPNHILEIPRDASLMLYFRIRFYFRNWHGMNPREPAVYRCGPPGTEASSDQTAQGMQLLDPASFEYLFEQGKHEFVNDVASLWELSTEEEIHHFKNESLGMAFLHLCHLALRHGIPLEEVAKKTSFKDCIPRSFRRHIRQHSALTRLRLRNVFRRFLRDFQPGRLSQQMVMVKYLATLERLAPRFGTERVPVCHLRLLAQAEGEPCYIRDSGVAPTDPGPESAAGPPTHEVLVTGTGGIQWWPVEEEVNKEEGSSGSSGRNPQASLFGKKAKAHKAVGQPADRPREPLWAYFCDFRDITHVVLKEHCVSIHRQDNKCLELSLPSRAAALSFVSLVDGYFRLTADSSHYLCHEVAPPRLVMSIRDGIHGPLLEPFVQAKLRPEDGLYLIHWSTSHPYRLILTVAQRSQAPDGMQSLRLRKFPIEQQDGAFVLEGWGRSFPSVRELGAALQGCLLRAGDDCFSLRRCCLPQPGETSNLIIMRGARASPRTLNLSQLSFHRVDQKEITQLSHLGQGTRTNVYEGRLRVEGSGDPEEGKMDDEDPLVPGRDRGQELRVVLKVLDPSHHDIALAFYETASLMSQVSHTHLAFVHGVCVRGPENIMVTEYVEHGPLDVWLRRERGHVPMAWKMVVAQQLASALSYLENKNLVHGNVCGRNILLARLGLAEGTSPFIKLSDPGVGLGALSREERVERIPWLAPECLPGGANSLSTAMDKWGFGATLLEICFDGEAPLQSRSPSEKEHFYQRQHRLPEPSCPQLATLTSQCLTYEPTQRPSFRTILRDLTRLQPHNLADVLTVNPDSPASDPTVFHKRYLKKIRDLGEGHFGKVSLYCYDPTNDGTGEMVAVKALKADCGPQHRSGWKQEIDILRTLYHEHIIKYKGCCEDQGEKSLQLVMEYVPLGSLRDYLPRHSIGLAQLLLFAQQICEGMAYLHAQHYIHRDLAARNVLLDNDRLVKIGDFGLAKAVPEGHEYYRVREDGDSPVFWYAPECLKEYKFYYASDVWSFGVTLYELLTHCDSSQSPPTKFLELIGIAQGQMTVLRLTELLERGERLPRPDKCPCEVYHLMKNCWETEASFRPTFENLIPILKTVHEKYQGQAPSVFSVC

T1 sequence (O60674 whole entry): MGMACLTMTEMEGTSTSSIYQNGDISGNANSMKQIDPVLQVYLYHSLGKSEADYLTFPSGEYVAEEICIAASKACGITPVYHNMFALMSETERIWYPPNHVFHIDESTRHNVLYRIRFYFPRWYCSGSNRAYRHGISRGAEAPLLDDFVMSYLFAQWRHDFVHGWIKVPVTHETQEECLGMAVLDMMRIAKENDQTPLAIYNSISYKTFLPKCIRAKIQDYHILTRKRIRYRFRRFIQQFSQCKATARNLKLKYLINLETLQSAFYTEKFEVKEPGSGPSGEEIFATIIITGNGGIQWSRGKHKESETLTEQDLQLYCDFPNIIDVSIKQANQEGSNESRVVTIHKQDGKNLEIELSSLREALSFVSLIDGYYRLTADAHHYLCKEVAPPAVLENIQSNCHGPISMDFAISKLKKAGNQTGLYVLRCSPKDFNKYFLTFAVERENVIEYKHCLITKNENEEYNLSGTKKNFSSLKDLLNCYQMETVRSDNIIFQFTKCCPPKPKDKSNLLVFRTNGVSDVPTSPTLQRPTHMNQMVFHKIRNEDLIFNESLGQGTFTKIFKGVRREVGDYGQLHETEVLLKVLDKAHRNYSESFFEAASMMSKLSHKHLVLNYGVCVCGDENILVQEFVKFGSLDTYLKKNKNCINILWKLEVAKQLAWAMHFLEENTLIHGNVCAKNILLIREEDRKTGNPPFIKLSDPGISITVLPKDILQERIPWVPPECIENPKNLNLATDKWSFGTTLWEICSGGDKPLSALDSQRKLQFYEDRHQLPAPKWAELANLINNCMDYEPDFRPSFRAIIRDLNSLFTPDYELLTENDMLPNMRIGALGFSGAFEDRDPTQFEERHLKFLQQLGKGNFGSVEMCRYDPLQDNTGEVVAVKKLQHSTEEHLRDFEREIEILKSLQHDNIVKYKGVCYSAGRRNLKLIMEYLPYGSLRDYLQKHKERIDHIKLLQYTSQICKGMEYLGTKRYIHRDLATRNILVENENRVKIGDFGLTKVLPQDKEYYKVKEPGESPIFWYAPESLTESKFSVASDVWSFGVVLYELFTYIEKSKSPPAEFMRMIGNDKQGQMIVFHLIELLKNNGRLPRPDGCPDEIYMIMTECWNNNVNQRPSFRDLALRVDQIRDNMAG
Sequence of Tyrosine-protein kinase JAK2 (Homo sapiens, UniProt O60674, V617F) (O60674 whole entry V617F): as the sequence (O60674 whole entry) above, with V617F counted along it
Sequence of Tyrosine-protein kinase JAK2 (Mus musculus, UniProt Q62120, V617F) (Q62120 as listed by the source V617F): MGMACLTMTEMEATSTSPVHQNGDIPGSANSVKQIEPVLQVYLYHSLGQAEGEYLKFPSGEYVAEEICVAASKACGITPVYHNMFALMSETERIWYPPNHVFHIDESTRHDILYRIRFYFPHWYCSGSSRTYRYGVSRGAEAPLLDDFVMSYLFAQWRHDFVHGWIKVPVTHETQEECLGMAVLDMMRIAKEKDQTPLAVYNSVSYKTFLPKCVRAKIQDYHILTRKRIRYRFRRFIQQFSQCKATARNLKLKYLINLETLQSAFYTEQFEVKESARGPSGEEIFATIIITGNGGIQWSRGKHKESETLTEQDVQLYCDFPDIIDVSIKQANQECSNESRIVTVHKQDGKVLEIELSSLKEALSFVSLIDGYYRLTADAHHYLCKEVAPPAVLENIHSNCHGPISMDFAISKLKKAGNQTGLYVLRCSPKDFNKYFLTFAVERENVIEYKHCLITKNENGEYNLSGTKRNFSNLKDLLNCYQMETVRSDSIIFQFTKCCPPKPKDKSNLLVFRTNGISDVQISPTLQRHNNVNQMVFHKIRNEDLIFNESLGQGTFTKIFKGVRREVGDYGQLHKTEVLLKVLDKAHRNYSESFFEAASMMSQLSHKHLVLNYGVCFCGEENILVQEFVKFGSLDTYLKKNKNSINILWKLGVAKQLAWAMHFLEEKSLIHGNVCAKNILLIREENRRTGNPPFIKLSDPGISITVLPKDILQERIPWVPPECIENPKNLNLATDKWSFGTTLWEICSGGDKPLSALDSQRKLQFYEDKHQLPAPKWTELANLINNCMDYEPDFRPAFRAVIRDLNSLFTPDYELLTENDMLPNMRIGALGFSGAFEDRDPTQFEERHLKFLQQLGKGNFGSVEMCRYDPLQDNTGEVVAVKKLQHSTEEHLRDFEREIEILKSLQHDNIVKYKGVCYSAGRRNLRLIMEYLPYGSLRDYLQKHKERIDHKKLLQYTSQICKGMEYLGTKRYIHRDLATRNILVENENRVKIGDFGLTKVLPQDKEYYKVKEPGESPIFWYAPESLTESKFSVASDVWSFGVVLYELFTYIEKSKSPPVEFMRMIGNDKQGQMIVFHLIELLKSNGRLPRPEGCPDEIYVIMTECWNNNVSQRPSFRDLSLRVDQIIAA
Sequence of Tyrosine-protein kinase JAK1 (P23458 whole entry): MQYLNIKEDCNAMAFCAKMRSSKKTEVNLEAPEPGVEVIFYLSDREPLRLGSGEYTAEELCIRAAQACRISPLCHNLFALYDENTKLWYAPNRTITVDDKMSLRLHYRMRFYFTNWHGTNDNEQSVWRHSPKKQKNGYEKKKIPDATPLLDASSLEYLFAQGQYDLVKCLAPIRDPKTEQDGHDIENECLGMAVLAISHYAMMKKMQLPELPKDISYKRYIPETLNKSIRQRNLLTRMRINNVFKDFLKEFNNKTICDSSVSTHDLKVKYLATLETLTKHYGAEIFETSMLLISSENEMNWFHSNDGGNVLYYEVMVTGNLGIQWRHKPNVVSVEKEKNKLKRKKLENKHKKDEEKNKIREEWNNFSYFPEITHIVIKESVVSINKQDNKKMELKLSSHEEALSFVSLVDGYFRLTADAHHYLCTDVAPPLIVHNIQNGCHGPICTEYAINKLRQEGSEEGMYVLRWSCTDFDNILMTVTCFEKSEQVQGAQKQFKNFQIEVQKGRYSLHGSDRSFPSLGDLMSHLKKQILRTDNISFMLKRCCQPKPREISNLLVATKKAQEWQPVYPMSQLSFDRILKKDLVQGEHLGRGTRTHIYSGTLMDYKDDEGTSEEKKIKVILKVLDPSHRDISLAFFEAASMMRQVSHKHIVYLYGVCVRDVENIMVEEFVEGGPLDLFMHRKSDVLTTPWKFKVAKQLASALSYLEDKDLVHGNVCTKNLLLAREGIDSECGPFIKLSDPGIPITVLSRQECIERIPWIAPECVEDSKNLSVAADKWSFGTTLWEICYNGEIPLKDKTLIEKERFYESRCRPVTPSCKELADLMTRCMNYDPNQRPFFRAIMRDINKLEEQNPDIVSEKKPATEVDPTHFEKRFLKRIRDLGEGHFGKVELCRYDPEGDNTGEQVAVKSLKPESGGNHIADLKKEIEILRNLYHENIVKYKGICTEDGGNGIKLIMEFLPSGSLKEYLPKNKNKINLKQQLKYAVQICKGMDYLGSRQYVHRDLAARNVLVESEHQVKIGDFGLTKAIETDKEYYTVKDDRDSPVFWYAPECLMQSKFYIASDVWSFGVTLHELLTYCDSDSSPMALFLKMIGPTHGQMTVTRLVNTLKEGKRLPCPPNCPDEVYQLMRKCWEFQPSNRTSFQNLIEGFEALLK

- IC50 [1]: 142 nM
- IC50 [2]: 6 nM
- Tmax [3]: 1 h
- IC50 [4]: 212 nM
- half-life [5]: 6.3 h
- bioavailability [6]: 35.7%
- IC50 [7]: 287 nM
- IC50 [8]: 1510 nM
- half-life [9]: > 2 h
- Ratio IC50 [10]: 68.7
- IC50 [11]: 69.2 nM
- Ratio IC50 [12]: 47.8
- Ratio IC50 [13]: 32
- Activity [14]: 0%
- IC50 [15]: 412 nM
- Cmax [16]: 77.8 ng/mL
- CL [17]: 340 mL/min/kg
- AUCt [18]: 1556.8 ng·h/mL
- IC50 [19]: 192 nM
SMILES: CCS(=O)(=O)NCc1ccc(Nc2ncc(C)c(-c3cnn(C(C)C)c3)n2)cc1
